# An excerpt weighted towards active compounds, which were near 3% of everything screened.
# 5HT1a antag = antagonists of human 5-HT1a serotonin receptor; P08908; CHO 5-HT1a Ga15 NFAT-bla reporter, antagonist mode; inhibition, % at 10 µM; hit rate 0.68% among 62,000; AID 612;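 active = inhibition above the mean of all tested compounds plus 3 SD, cut at about 43% in these data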;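 note: receptor stimulated by 5-CT agonist at 100 nM near EC80; beta-lactamase reporter measured by ratiometric fluorescence of a cleavable substrate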
# Target sequence (P08908 whole entry, looked up): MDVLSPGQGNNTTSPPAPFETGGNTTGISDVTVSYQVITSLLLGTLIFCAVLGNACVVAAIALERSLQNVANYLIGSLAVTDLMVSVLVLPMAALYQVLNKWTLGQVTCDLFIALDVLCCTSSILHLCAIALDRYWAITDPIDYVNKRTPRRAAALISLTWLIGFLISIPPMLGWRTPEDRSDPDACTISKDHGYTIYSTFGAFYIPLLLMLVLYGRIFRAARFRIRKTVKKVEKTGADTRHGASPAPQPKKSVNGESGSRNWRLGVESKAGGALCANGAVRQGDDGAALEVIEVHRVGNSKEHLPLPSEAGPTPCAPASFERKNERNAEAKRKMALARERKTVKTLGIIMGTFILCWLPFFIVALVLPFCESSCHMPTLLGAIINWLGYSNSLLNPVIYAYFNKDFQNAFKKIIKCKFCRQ
# 5HT1E ag = activates the human 5-HT1E serotonin receptor. P28566. CHO 5-HT1E Ga15 NFAT-bla reporter, FRET; 0% DMSO wells, 100% control agonist wells. activation, % at 6 µM. hit rate 0.69% among 65,000;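 active = activation above a set limit, the screen-wide mean activation plus 3 SD, cut at about 8.5% in these data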;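 note: 100% = positive control agonist at 1 µM giving full maximal response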
# S1P1 ag pot = agonists and agonism potentiators of human S1P1 receptor; P21453; S1P1 CRE-bla cells, forskolin, beta-lactamase FRET, potentiator mode; S1P1 agonist co-added at EC20, 2 nM; 100% = saturating reference agonist, 0% = basal; activation, % at 9.5 µM; hit rate 0.57% among 56,000; AID 449;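 active = activation above a cutoff set at the mean activation of all tested compounds plus 3 SD, cut at about 54% in these data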;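 note: forskolin at 4 µM as EC80 and the EC20 agonist is SEW2871; 100% = SEW2871 at its EC100 plus forskolin at EC80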
# S1P3 agonist = agonists of human S1P3 receptor; Q99500; S1P3 NFAT-BLA reporter cells, agonism, FRET ratio; relative to 1 µM S1P, basal subtracted; activation, % at 4.5 µM; hit rate 0.1% among 60,000; AID 373;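 active = activation above the screen-wide mean plus 3 SD, cut at about 4.5% in these data, passing the limit was not always enough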
#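 Assay system: stable CHO line with human S1P3, Gα16, NFAT-BLA reporter; Detection: FRET β-lactamase substrate fluorescence, excitation 405 nm, 460/535 nm emission ratio, background-subtracted; Read-out: percent activation versus median 1 µM S1P response, basal-subtracted, per plate; Incubation: cells plated overnight, compound 4 h 37 °C, substrate 2 h RT.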
# 5HT1E antag = antagonists of human 5-HT1E serotonin receptor; inhibition, % at 6 µM; CHO 5-HT1E Ga15 NFAT-bla reporter, FRET, antagonist; hit rate 0.99% among 65,000;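 active = inhibition above a set limit, the mean inhibition across every tested compound plus 3 SD, cut at about 29% in these data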;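 note: signal is the 460 over 535 nm emission ratio of beta-lactamase substrate; 0% = agonist plus DMSO wells and 100% = wells without agonist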
# HTR1A agonist = agonists of human 5-HT1a serotonin receptor. activation, % at 10 µM. P08908. CHO 5-HT1a Ga15 NFAT-bla reporter, FRET ratio; 0% basal, 100% maximal reference agonist. AID 567. hit rate 0.56% among 65,000;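 active = activation above the screen-wide mean activation plus 3 SD, cut at about 19% in these data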;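 note: 0% = DMSO wells and 100% = 5-CT at EC100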
# Active calls of the source: *; / = no result shown.
SMILES,5HT1a antag,5HT1E ag,S1P1 ag pot,S1P3 agonist,5HT1E antag,HTR1A agonist
O=C(NCCCN1CCCC1)c1cccc(N2CCCC2=O)c1,7,-1,/,/,0,-2
CS(=O)(=O)n1nc(OC(=O)c2cccc3ccccc23)cc1N,43*,-1,65*,-2,-2,-2
COc1ccc(CNc2oc(COc3ccccc3)nc2C#N)cc1,29,0,/,/,15,-1
O=C(NCc1ccc2c(c1)OCO2)Oc1ccccc1,4,0,26,-2,-2,4
Cc1nc(Nc2ccc(F)cc2)[nH]c(=O)c1CCC(C)C,52*,0,39,-2,-8,1
CCOC(=O)c1ccc(NC(=O)N(CC)CC)cc1,-5,0,/,/,-1,0
Cc1cccc(N2CC34C=CC(O3)C(C(=O)O)C4C2=O)c1 (centres undefined),-6,0,0,-1,2,-4
COc1cc(OC)cc(C(=O)N2c3ccc(F)cc3CCC2C)c1 (centres undefined),2,26*,2,1,-6,1
c1ccc(-c2oc3ncnc(NCCCn4ccnc4)c3c2-c2ccccc2)cc1,63*,-1,-14,-1,29*,3
CCn1nnc(-c2ccccc2NC(=O)c2ccc(-n3cnnn3)cc2)n1,4,1,-14,-1,9,0
c1ccc(-c2nc(-n3ccnc3)nc(-n3ccnc3)n2)cc1,-9,1,-45,0,6,-2
COc1cc2c(cc1OC)/C(=C/C(=O)N1CCOCC1)NC(C)(C)C2,0,0,-22,0,30*,-1
N#CC(C(=O)c1ccco1)c1ccccn1 (centres undefined),17,0,7,-1,3,3
O=C(CN1CCN(c2ccc(Cl)cc2)CC1)c1ccc2c(c1)OCO2,5,15*,-84,-1,15,-3
COc1ccc(CNC(=O)c2cc3c(C)nc4ccccc4c3o2)c(OC)c1,17,0,94*,-2,16,2
Cc1ccc(Nc2cc(C)nn2-c2nc(C)cc(=O)[nH]2)cc1,61*,0,-12,-2,74*,-8
CCOc1ccc(C(=O)Nc2ccc(Cl)cn2)cc1Cl,10,1,73*,-1,-1,0
CC(=O)NCc1ccc(-c2csc(N)n2)s1,-12,14*,-12,1,-9,-3
CCn1c2ccccc2c2nnc(SCN3C(=O)c4ccccc4C3=O)nc21,-1,-1,/,0,38*,1
CCCc1cc(C(=O)NC2CCCCC2)no1,11,0,3,0,11,-1
Cc1ccc(C)c(N2CCN(C(c3ccncc3)c3nnnn3Cc3ccccc3)CC2)c1 (centres undefined),-174,36*,7,-1,2,0
CCN(CC)S(=O)(=O)c1ccc(/C(O)=C(\C#N)c2nc3ccccc3n2C)cc1,-23,0,11,0,39*,15
O=C(Nc1cccc(-c2cn3ccsc3n2)c1)c1ccccc1,2,83*,-9,0,4,-1
CSC1=C(C#N)C(c2ccc(Cl)cc2)C2=C(CC(C)(C)CC2=O)N1 (centres undefined),7,1,29,-2,-15,-3
Cc1cc(C)cc(-c2nc(-c3ccncc3)no2)c1,-4,0,105*,-1,-7,-2
SMILES,5HT1a antag,5HT1E ag,S1P1 ag pot,S1P3 agonist,5HT1E antag,HTR1A agonist
CCOc1ccc(-c2nc(CSCC(=O)N3CCN(c4cccc(OC)c4)CC3)c(C)o2)cc1,4,4,69*,-1,18,-1
Clc1ccccc1OCc1nc(-c2ccncc2)no1,-10,1,/,-1,-3,-1
CCc1nc(Nc2ccc(N3CCN(C(C)=O)CC3)cc2)c2oc3ccccc3c2n1,1,0,-35,0,34*,4
COc1ccc(-c2nnc(NC(=O)c3ccc(S(=O)(=O)N4CCCc5ccccc54)cc3)o2)cc1,62*,0,10,0,-2,-1
O=C(CCCn1c(=O)c2sccc2n(Cc2ccc(F)cc2)c1=O)NCc1ccco1,13,0,19,0,4,2
CSCC[C@H](NC(=O)Nc1ccc(C)cc1C)C(=O)O,-4,0,11,1,5,111*
O=C(CSc1nc2ccccc2s1)Nc1ncccn1,0,1,-22,-1,-7,-2
Cc1nc2nc(-c3cccs3)cn2nc1C,12,0,29,0,39*,-4
Nc1nonc1-c1nc2ccccc2n1Cc1ccccc1,56*,0,/,-1,14,-1
CCn1c(=S)sc2c(=O)n(-c3ccccc3)c(SCC(=O)NCc3ccco3)nc21,22,0,/,/,-2,-1
CN(C)c1ccc2c(c1)OC(N)=C(C#N)C2c1cccc(F)c1 (centres undefined),10,1,-9,-2,75*,-3
Cc1ccc(-c2noc(CCC(=O)NCCc3ccccc3Cl)n2)cc1,14,21*,0,-1,1,-1
Cc1ccc(S(=O)(=O)C(C#N)c2nc3ccccc3nc2N2CCCCC2)cc1 (centres undefined),3,1,/,/,-7,3
COCCn1c(N)c(C(=O)OCc2ccccc2)c2nc3ccccc3nc21,-30,2,-32,0,6,1
COc1ccc(Cc2nc(-c3ccc(-n4cccc4)cc3)no2)cc1OC,0,1,66*,-1,3,2
O=C(COc1ccc(Cl)cc1)Nc1ccccc1N1CCOCC1,3,0,12,1,-4,1
Cc1nc2oc3c(NCc4ccccc4)ncnc3c2c2c1COC(C)(C)C2,3,1,-16,-1,6,4
C=CCn1c(=O)c2ccccc2n2c(SCC(=O)c3ccccc3)nnc12,-11,1,-9,0,2,-1
COc1ccc(OC)c(NC(=O)CCN2CCN(c3ccccc3)CC2)c1,5,0,-16,-1,2,0
c1ccc(CNC2=NCCCCC2)cc1,10,13*,16,-1,4,-2

# Source: PubChem BioAssay
